pEC50, pIC50: −log10 of the molar value. *1 amine or outer side, *2 acyl side, *3 side chain or, on linkers, in order; H or OH if unused. Where a SMILES comes first, the peptide text is derived from it. Side-chain parts run from the residue outwards. The star is where a group is joined. NH(4-MeO-phenyl) = COc1ccc(N*)cc1; pNA = O=[N+]([O-])c1ccc(N*)cc1; X2 = O=[N+]([O-])c1cccc(N*)c1; NH(3-MeOPh) = COc1cccc(N*)c1; 3Abz = Nc1cccc(C(=O)O)c1; 4Abz = Nc1ccc(C(=O)O)cc1; X1 = CC(=O)c1ccc(N*)cc1; 2Abz = Nc1ccccc1C(=O)O; Boc = CC(C)(C)OC(=O)*; CO = O=C([*:1])[*:2]
Legend:
[1] = species: Cavia porcellus; assay: Relative affinity for type B (cortex) over type A (pancreatic) cholecystokinin receptors
How it was run: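 Selectivity ratio is IC50 in cortex divided by IC50 in pancreas. Both IC50s come from displacement of specific [125I]Bolton–Hunter CCK-8 binding, each determination run in duplicate.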

[2] = target: Cholecystokinin type B receptor (Cavia porcellus); assay: Displacement of [125I]- BH-CCK-8 from Cholecystokinin type B receptor of guinea pig cortex
[3] = target: T1, Cholecystokinin receptor type A (Cavia porcellus, UniProt Q63931); assay: Displacement of [125I]- BH-CCK-8 from Cholecystokinin type A receptor of guinea pig pancreas
T1 sequence (Q63931 whole entry): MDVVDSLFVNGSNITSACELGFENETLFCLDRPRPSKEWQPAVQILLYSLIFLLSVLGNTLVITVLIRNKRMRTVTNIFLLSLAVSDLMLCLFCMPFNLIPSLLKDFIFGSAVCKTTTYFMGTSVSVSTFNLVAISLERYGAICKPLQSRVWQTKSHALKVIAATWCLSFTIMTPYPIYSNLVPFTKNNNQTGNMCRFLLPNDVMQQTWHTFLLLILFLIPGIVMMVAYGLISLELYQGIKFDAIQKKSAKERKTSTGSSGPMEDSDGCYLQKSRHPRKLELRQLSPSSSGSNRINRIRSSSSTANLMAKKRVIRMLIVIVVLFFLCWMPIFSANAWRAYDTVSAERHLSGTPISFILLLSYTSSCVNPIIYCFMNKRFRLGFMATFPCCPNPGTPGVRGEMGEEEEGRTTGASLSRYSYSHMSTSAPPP
How it was run: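 Competition binding in pancreas and cortex tissue membranes with [125I]Bolton–Hunter CCK-8 as radioligand. […] Values are means ± SE over several determinations, each run in duplicate with <5% sample variability.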

[4] = tested on: NCI-H345; assay: The maximal response elicited by the compound (concentration of 10 uM) relative to the maximal response elicited by CCK-8; type: functional, Homo sapiens
[5] = tested on: NCI-H345; assay: Concentration that produced 50% of the maximal response in intracellular calcium mobilization in the NCI-H345 cells.; type: functional, cell-based; conditions: Homo sapiens
How it was run: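 NCI-H345 cells carry the CCK-B/gastrin receptor. Intracellular calcium mobilization was read by indo-1 fluorescence. […] Values are means ± SE of several determinations.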

[6] = species: Cavia porcellus; assay: Concentration that stimulated amylase release in guinea pig pancreatic acini relative to CCK-8; type: functional
[7] = species: Cavia porcellus; assay: The maximal response elicited by the compound (concentration of 100 uM) relative to the maximal response elicited by CCK-8 (1 uM) in the PI hydrolysis assay; type: functional
[8] = tested on: NCI-H345; assay: The maximal response elicited by the compound (concentration of 1 uM) relative to the maximal response elicited by CCK-8; type: functional, Homo sapiens

SMILES | C/P [1] | pIC50 [2] | pIC50 [3] | Max response [4] [%] | pEC50 [5] | pEC50 [6] | Max response [7] [%] | Max response [8] [%]
COC(=O)c1ccccc1NC(=O)NCCCC[C@H](NC(=O)[C@H](Cc1c[nH]c2ccccc12)NC(=O)OC(C)(C)C)C(=O)N[C@@H](CC(=O)O)C(=O)N[C@@H](Cc1ccccc1)C(N)=O (Boc-WK([CO-2Abz-OMe])DF-NH2) | 91 | 5.51 |  |  |  |  |  | 
COC(=O)c1cccc(NC(=O)NCCCC[C@H](NC(=O)[C@H](Cc2c[nH]c3ccccc23)NC(=O)OC(C)(C)C)C(=O)N[C@@H](CC(=O)O)C(=O)N[C@@H](Cc2ccccc2)C(N)=O)c1 (Boc-WK([CO-3Abz-OMe])DF-NH2) | 67 |  | 7.82 |  |  |  |  | 
COC(=O)c1ccc(NC(=O)NCCCC[C@H](NC(=O)[C@H](Cc2c[nH]c3ccccc23)NC(=O)OC(C)(C)C)C(=O)N[C@@H](CC(=O)O)C(=O)N[C@@H](Cc2ccccc2)C(N)=O)cc1 (Boc-WK([CO-4Abz-OMe])DF-NH2) |  |  | 7.15 |  |  |  |  | 
COc1cccc(NC(=O)NCCCC[C@H](NC(=O)[C@H](Cc2c[nH]c3ccccc23)NC(=O)OC(C)(C)C)C(=O)N[C@@H](CC(=O)O)C(=O)N[C@@H](Cc2ccccc2)C(N)=O)c1 (Boc-WK([CO-NH(3-MeOPh)])DF-NH2) | 150 |  | 8.03 |  |  |  |  | 
COc1ccc(NC(=O)NCCCC[C@H](NC(=O)[C@H](Cc2c[nH]c3ccccc23)NC(=O)OC(C)(C)C)C(=O)N[C@@H](CC(=O)O)C(=O)N[C@@H](Cc2ccccc2)C(N)=O)cc1 (Boc-WK([CO-NH(4-MeO-phenyl)])DF-NH2) | 50 |  | 7.85 |  |  |  |  | 
CC(=O)c1ccc(NC(=O)NCCCC[C@H](NC(=O)[C@H](Cc2c[nH]c3ccccc23)NC(=O)OC(C)(C)C)C(=O)N[C@@H](CC(=O)O)C(=O)N[C@@H](Cc2ccccc2)C(N)=O)cc1 (Boc-WK([CO-X1])DF-NH2) | 0.26 |  | 7.34 | 91 | 6.92 | 7.07 | 80 | 
CC(C)(C)OC(=O)N[C@@H](Cc1c[nH]c2ccccc12)C(=O)N[C@@H](CCCCNC(=O)Nc1cccc([N+](=O)[O-])c1)C(=O)N[C@@H](CC(=O)O)C(=O)N[C@@H](Cc1ccccc1)C(N)=O (Boc-WK([CO-X2])DF-NH2) | 210 |  | 8.24 |  |  |  |  | 
CC(C)(C)OC(=O)N[C@@H](Cc1c[nH]c2ccccc12)C(=O)N[C@@H](CCCCNC(=O)Nc1ccc([N+](=O)[O-])cc1)C(=O)N[C@@H](CC(=O)O)C(=O)N[C@@H](Cc1ccccc1)C(N)=O (Boc-WK([CO-pNA])DF-NH2) | 0.75 |  | 7.39 |  | 7.33 | 7.41 | 74 | 94

From ChEMBL document CHEMBL1129989, “Minor structural differences in Boc-CCK-4 derivatives dictate affinity and selectivity for CCK-A and CCK-B receptors” (J Med Chem, 1997)
